Experimental data from different studies.
Compare with care: the assays were run in different laboratories.
Cell line: U-87 MG
Read-out: cell growth or viability

Cn1nnc2c(C(N)=O)ncn2c1=O  IC50 (resazurin; 7 days): 51 µM
Fc1ccc2c(CNCC3(N4CCC(F)C4)COC3)c[nH]c2c1 (centres unmarked)  viability (30 µM; 48 h): 97.6%
Cn1nnc2c(-c3ccccc3)ncn2c1=O  IC50 (resazurin; 7 days): 9 µM
COc1cccc2c1C(=O)c1c(O)c3c(c(O)c1C2=O)C[C@@](O)(C(=O)CO)C[C@@H]3O[C@H]1C[C@H](N)[C@H](O)[C@H](C)O1  IC50 (SRB): 0.1 µM
COc1cc(Nc2nccc(-c3cnn4nc(OC)ccc34)n2)cc(C(F)(F)F)c1  IC50 (ATP luminescence): 0.84 µM
CCN(CC)C(=O)c1ncn2c(=O)n(C)nnc12  IC50 (resazurin; 7 days): 80 µM
Cc1ccc(C(=O)Nc2ccc(Oc3cc4cnn(C)c4cc3-c3cn[nH]c3)c(F)c2)c(=O)n1-c1ccc(F)cc1  IC50 (ATP luminescence): 0.129 µM
CC(C)C[C@H](NC(=O)[C@H](Cc1ccccc1)NC(=O)c1cnccn1)B(O)O  IC50 (ATP luminescence): 0.02 µM
Cn1nnc2c(C(N)=O)ncn2c1=O  IC50 (MTT; 72 h): 596 µM
c1cc2c(cc1CNCC1(N3CCCC3)COC1)OCCO2  viability (30 µM; 48 h): 95.7%
COc1cccc2c1C(=O)c1c(O)c3c(c(O)c1C2=O)C[C@@](O)(C(=O)CO)C[C@@H]3O[C@H]1C[C@H](N)[C@H](O)[C@H](C)O1  IC50 (WST-1; 72 h): 0.04 µM
FC1CCN(C2(CNCc3ccc(-c4ccccc4)o3)COC2)C1 (centres unmarked)  viability (30 µM; 48 h): 46.6%
Cn1nnc2c(Cl)ncn2c1=O  IC50 (resazurin; 7 days): 15 µM
Fc1ccc2[nH]cc(CNCC3(N4CCC(F)C4)COC3)c2c1 (centres unmarked)  viability (30 µM; 48 h): 94.6%
Oc1c(C(c2ccc(F)cc2)N2CCCCC2)ccc2c1CCC2 (centres unmarked)  inhibition (MTT; 30 µM): 28%
Cc1cc(NC(=O)c2cccc3cc(-c4cccc5[nH]nc(N)c45)ccc23)ccc1F  IC50 (CCK-8; 72 h): > 20 µM
c1cc2cc(CNCC3(N4CCCC4)COC3)ccc2[nH]1  viability (30 µM; 48 h): 98.6%
